Drawing on PMC5086809 (European journal of pharmacology, 2013), this text covers EC50 for eleven compounds.

The target in the test is T1, human GPR119 receptor (G protein-coupled receptor 119) (Homo sapiens, UniProt Q8TDV5).
T1 sequence (Q8TDV5 1-335): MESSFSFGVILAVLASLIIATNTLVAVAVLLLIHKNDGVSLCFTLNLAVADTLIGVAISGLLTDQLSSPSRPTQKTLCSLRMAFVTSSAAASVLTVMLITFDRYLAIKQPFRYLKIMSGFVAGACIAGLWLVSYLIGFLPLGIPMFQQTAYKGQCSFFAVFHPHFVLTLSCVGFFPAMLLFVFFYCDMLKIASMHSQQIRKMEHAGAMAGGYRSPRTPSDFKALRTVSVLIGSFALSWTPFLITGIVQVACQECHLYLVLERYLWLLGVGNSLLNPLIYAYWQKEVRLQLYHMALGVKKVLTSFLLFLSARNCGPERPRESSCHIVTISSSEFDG
Nature of the test: HTRF cAMP accumulation assay, stable HEK293 cells. Format: cell-based. Summed up: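 HEK293 cells stably transfected with human GPR119, selected in 800 µg/ml geneticin and kept in 400 µg/ml G418. Test compound in DMEM with 2.5% fatty acid-free BSA, 30 min at room temperature. HTRF read (d2-cAMP plus Eu-cryptate anti-cAMP, 2 h, ex 337/em 665 and 620 nm). cAMP taken from a standard curve; EC50 from a sigmoidal fit; five independent experiments.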

The compound `CC(C)(C)OC(=O)N1CCC(OCc2nc(-c3ccncc3)no2)CC1` [PSN632408] registered a 50% effective concentration (EC50) of 7.61 µM. Consider `CCCCCCCC/C=C\CCCCCCCC(=O)NCCO` [Oleoyl ethanolamide], for which the half-maximal effective concentration (EC50) is 7.65 µM. Consider `CC(C)c1noc(C2CCN(c3ncnc(Nc4ccc(S(C)(=O)=O)cc4F)c3[N+](=O)[O-])CC2)n1` [AR231453], for which the EC50 was found to be 0.011 µM.

Compound `CCCCCCCC/C=C\CCCCCCCC(N)=O` [Oleamide] came in with an EC50 of 42.9 µM. As for `CCCCC/C=C\C/C=C\CCCCCCCC(=O)NCCO` [Linoleoyl ethanolamide], the EC50 came out at 8.11 µM. To `CCCCC/C=C\C/C=C\C/C=C\C/C=C\CCCCCC(=O)NCCO` [Docosatetra-7Z,10Z,13Z,16Z-enoyl ethanolamide] belongs 40.2 µM; to `CC/C=C\C/C=C\C/C=C\C/C=C\C/C=C\C/C=C\CCC(=O)NCCO` [Docosahexaenoyl ethanolamide], 63.8 µM; to `CC/C=C\C/C=C\C/C=C\C/C=C\C/C=C\CCCC(=O)NCCO` [Eicosapentaenoyl ethanolamide], 65.6 µM. On to `CCCCC/C=C\C/C=C\C/C=C\CCCCCCC(=O)NCCO` [Dihomo-γ-linolenoyl ethanolamide], for which the EC50 amounted to 25.6 µM. To `CCCCCCCC/C=C\CCCCCCCC(=O)NCCc1ccc(O)c(O)c1` [Oleoyl dopamine] belongs 54.8 µM; to `CCCCCCCCCCCCCCCC(=O)NCCO` [Palmitoyl ethanolamide], 10.1 µM.
